The source made the active and inactive calls. The rule behind the calls is not given here.
Tests used:
Jurkat [1] = experiment: Immunosuppressive activity in human Jurkat T cells assessed as inhibition of PMA-induced IL-2 production at 10 uM after 13 hrs by ELISA relative to control; assay type: functional
How it was run: (§1)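 Jurkat T lymphocytes at 1 × 10^6 cells/mL were given compound at 1 μM or 10 μM final, then stimulated with 5 nM ionomycin plus 500 nM PMA for 13 h at 37 °C. Cells were spun down and supernatant IL-2 was measured by sandwich ELISA (anti-human IL-2 capture, biotinylated anti-human IL-2 detection). Values are % inhibition versus DMSO negative control, from at least three experiments.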

Jurkat [2] = experiment: Immunosuppressive activity in human Jurkat T cells assessed as inhibition of PMA-induced IL-2 production at 1 uM after 13 hrs by ELISA relative to control; assay type: functional; how it was run: as §1
Jurkat [3] = experiment: Immunosuppressive activity in human Jurkat T cells assessed as inhibition of PMA-induced IL-2 production after 13 hrs by ELISA; assay type: functional, cell-based

## O=C1C=CCC(c2ccc(OCc3ccccc3)cc2)O1 (centres undefined)
Jurkat [1]
  inhibition at 10 µM: 98.9%
Jurkat [2]
  inhibition at 1 µM: 28%

## O=C1C=CCC(c2ccsc2)O1 (centres undefined)
Jurkat [1]
  inhibition at 10 µM: 46.2%
Jurkat [2]
  inhibition: inactive

## Cc1cccc(C2CC=CC(=O)O2)c1 (centres undefined)
Jurkat [1]
  inhibition at 10 µM: 64.5%
Jurkat [2]
  inhibition at 1 µM: 47.9%

## Cc1ccc(C2CC=CC(=O)O2)c2ccccc12 (centres undefined)
Jurkat [1]
  inhibition at 10 µM: 100%
Jurkat [2]
  inhibition at 1 µM: 57.4%

## O=C1C=CCC(C(c2ccccc2)c2ccccc2)O1 (centres undefined)
Jurkat [1]
  inhibition at 10 µM: 89.2%
Jurkat [2]
  inhibition at 1 µM: 18.7%

## O=C1C=CCC(/C=C/c2ccccc2)O1 (centres undefined)
Jurkat [1]
  inhibition at 10 µM: 90.1%
Jurkat [2]
  inhibition at 1 µM: 12.7%

## O=C1C=CCC(c2ccoc2)O1 (centres undefined)
Jurkat [1]
  inhibition: inactive
Jurkat [2]
  inhibition: inactive

## COc1ccccc1C1CC=CC(=O)O1 (centres undefined)
Jurkat [1]
  inhibition at 10 µM: 89.2%
Jurkat [2]
  inhibition at 1 µM: 11%

## O=C1C=CCC(c2ccco2)O1 (centres undefined)
Jurkat [1]
  inhibition at 10 µM: 21.7%
Jurkat [2]
  inhibition: inactive

## COc1cccc(C2CC=CC(=O)O2)c1 (centres undefined)
Jurkat [1]
  inhibition at 10 µM: 90.4%
Jurkat [2]
  inhibition: inactive

## O=C1C=CCC(Cc2ccc3ccccc3c2)O1 (centres undefined)
Jurkat [3]
  IC50: 396 nM
Jurkat [1]
  inhibition at 10 µM: 100%
Jurkat [2]
  inhibition at 1 µM: 67.7%

## O=C1C=CCC(c2cccc3ccccc23)O1 (centres undefined)
Jurkat [1]
  inhibition at 10 µM: 100%
Jurkat [2]
  inhibition at 1 µM: 72.5%

## O=C1C=CCC(c2ccccc2)O1 (centres undefined)
Jurkat [3]
  IC50: 166 nM
Jurkat [1]
  inhibition at 10 µM: 82.6%
Jurkat [2]
  inhibition at 1 µM: 89.7%

## O=C1C=CCC(c2ccc3ccccc3c2)O1 (centres undefined)
Jurkat [1]
  inhibition at 10 µM: 97.2%
Jurkat [2]
  inhibition at 1 µM: 37.5%

## O=C1C=CCC(c2cccs2)O1 (centres undefined)
Jurkat [1]
  inhibition at 10 µM: 59.6%
Jurkat [2]
  inhibition: inactive

## O=C1C=CCC(c2cc3ccccc3o2)O1 (centres undefined)
Jurkat [3]
  IC50: 66.9 nM
Jurkat [1]
  inhibition at 10 µM: 100%
Jurkat [2]
  inhibition at 1 µM: 100%

## Cc1ccccc1C1CC=CC(=O)O1 (centres undefined)
Jurkat [1]
  inhibition at 10 µM: 86.1%
Jurkat [2]
  inhibition at 1 µM: 15.2%

## Cc1ccc2ccccc2c1C1CC=CC(=O)O1 (centres undefined)
Jurkat [1]
  inhibition at 10 µM: 75.5%
Jurkat [2]
  inhibition at 1 µM: 6.4%

## O=C1C=CCC(c2ccnc3ccccc23)O1 (centres undefined)
Jurkat [1]
  inhibition at 10 µM: 100%
Jurkat [2]
  inhibition at 1 µM: 27.8%

## O=C1C=CCC(c2cnc3ccccc3c2)O1 (centres undefined)
Jurkat [1]
  inhibition at 10 µM: 98.7%
Jurkat [2]
  inhibition at 1 µM: 41.5%

## COc1ccc(C2CC=CC(=O)O2)cc1 (centres undefined)
Jurkat [1]
  inhibition at 10 µM: 87.2%
Jurkat [2]
  inhibition at 1 µM: 39.8%

## O=C1C=CCC(c2csc3ccccc23)O1 (centres undefined)
Jurkat [3]
  IC50: 908 nM
Jurkat [1]
  inhibition at 10 µM: 100%
Jurkat [2]
  inhibition at 1 µM: 77.1%

## O=C1C=CCC(CC23CC4CC(CC(C4)C2)C3)O1 (centres undefined)
Jurkat [3]
  IC50: 1570 nM
Jurkat [1]
  inhibition at 10 µM: 100%
Jurkat [2]
  inhibition at 1 µM: 57.4%

## Cc1ccc(C2CC=CC(=O)O2)cc1 (centres undefined)
Jurkat [3]
  IC50: 142 nM
Jurkat [1]
  inhibition at 10 µM: 80.6%
Jurkat [2]
  inhibition at 1 µM: 89%

Reference: ChEMBL document CHEMBL1833791, “Synthesis and biological evaluation of α,β-unsaturated lactones as potent immunosuppressive agents” (Bioorg Med Chem Lett, 2011)
